# Rows were chosen to be rich in hits. Some 4.7% of all compounds tested hit in one or more screens of this group.
# MrgX1 antag: antagonists of human MrgX1 receptor. Q96LB2. MRGX1-HEK293 calcium flux, Fluo-4, BAM8-22 antagonism; hits give low values. B-score at 10 µM. 1.3% of 310,000 active;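 active = calcium-response B-score plate-corrected more than 3 library SD below zero, starting fluorescence within 5 deviations, no agonist response on first addition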;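 note: peak minus trough fluorescence over baseline after final BAM8-22 challenge near maximal dose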
# Target sequence (Q96LB2 whole entry, looked up): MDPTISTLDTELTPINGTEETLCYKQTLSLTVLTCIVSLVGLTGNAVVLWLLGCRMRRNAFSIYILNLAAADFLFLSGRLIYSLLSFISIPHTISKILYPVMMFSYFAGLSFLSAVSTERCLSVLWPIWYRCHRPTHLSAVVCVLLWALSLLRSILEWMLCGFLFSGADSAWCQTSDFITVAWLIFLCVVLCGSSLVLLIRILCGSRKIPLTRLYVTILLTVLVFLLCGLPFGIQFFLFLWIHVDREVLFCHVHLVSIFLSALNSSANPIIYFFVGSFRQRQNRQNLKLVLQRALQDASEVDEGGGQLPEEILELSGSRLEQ
# RGS4 act: potentiators or activators of RGS4. B-score at 10 µM. 0.92% of 310,000 active. HEK293 M3R/inducible RGS4, carbachol calcium flux Fluo4; hits give low values. AID 463111;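 active = B-score of the integrated calcium signal more than 4 SD below the library mean, with starting fluorescence not abnormally high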;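 note: negative B-score means reduced calcium response which marks RGS4 activation or potentiation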
#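 Reagent: ECmax carbachol challenge; Test system: M3R-expressing HEK293 line, RGS4 induced by doxycycline; Schedule: overnight RGS4 induction, 30 min dye load 37 °C, 20 min compound RT; Detection: calcium dye Fluo4 fluorescence; Read-out: Agonist-evoked peak-minus-minimum fluorescence over baseline, integrated ratio, B score.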
# RGS4 block: inhibitors of human RGS4; P49798; HEK293 M3R/RGS4 inducible, Fluo-4 calcium flux; hits give high values; triggered by carbachol at its EC20; B-score at 10 µM; 0.45% of 310,000 active;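 active = B-score, a plate-corrected calcium signal, over three deviations above library mean, with baseline fluorescence within five deviations of library mean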;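 note: RGS4 expression induced by doxycycline in cells with stable M3 receptor; B-score is computed from the integrated fluorescence ratio over baseline after carbachol; higher B-score means a larger calcium signal and so more RGS4 inhibition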
# Target sequence (P49798 whole entry, looked up): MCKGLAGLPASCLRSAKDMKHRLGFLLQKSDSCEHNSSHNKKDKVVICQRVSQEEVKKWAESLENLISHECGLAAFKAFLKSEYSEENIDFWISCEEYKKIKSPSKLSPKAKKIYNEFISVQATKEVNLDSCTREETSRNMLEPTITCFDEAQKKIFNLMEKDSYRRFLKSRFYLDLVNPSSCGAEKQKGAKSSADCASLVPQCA
# MrgX1 agonist: activates human MrgX1 receptor signaling; MrgX1-HEK293 cells, Fluo-4 calcium fluorescence, agonist mode; hits give high values; Q96LB2; 0.44% of 310,000 active; B-score at 10 µM;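 active = calcium response B-score plate-corrected fluorescence ratio at least 3 library SD, with starting fluorescence B-score inside 5 SD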
#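 Material: MrgX1-expressing HEK293 cells / Dosing: compound as first of three additions / Incubation: overnight seeding, then 1 h dark dye loading / Signal: Fluo-4 NW calcium fluorescence / Evaluation: B-scored fluorescence response ratio / Benchmarks: positive and negative control wells on each plate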
# KCC2 mod: KCC2 (human) Cl- transport modulation | B-score of Tl+ flux slope (higher = more flux/activation; lower = inhibition) at 10 µM | KCC2 cells, thallium flux FluoZin-2 fluorescence | Q9H2X9 | 2.2% of 190,000 active;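 active = thallium flux slope and its plate-corrected score both differing from the plate sample mean at a set confidence after two filtering rounds, in either direction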;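 note: slope of fluorescence scaled to starting intensity during 10 to 20 s after thallium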
# MrgX1 PAM: allosterically activates human MrgX1 receptor signaling; Q96LB2; MrgX1-HEK293, Fluo-4 calcium flux, FDSS; hits give high values; B-score at 10 µM; 0.63% of 310,000 active; AID 588675;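 active = plate-corrected calcium response at least 3 library SD above typical, normal starting fluorescence, not activating the receptor alone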;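 note: compound read alongside a low EC10 to EC30 dose of BAM8-22 agonist; peak minus trough fluorescence over baseline measured at the second addition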
# MrgX1 antag conf: reconfirmed antagonist of human MrgX1 receptor signaling; remaining BAM8-22 calcium response % of control (hits give low values), % at 10 µM; AID 602420; 19% of 2,300 active; shares compounds with MrgX1 antag; MrgX1-HEK293, BAM8-22 calcium flux, Fluo-4; hits give low values;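 active = remaining agonist calcium response no higher than 100% minus 3 SD of agonist-only control wells, with starting fluorescence near control levels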;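 note: agonist BAM8-22 given at a near maximal EC90 to ECmax level; peak minus minimum fluorescence divided by baseline after agonist addition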
# HEK293 Ca flux: MrgX1 antagonist counter-screen hit in parental HEK293 cells | 2% of 4,000 active | shares compounds with MrgX1 antag | fluorescence ratio F(max-min)/F0 at 10 µM | AID 624111 | Fluo-4 calcium fluorescence, FDSS;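 active = duplicate-averaged calcium fluorescence ratio at least three times the standard deviation of buffer wells, a nonspecific response in parental cells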
# HEK293 Ca counter: MrgX1 allosteric activator counter-screen hit in parental HEK293 cells; fluorescence ratio F(max-min)/F0 at 10 µM; AID 624114; parental HEK293 calcium flux, Fluo-4 fluorescence ratio; hits give high values; shares compounds with MrgX1 antag; 0.4% of 4,000 active;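 active = calcium fluorescence ratio, averaged over duplicates, at least 3 SD of the buffer-well ratio, meaning a nonspecific response in receptor-free cells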;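 note: untransfected parental HEK293 lacking MrgX1 used as counterscreen for MrgX1 allosteric activators; fluorescence change taken during the second addition on a kinetic imager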
# HEK293 Ca cntr2: activity in parental HEK293 cells lacking MrgX1 receptor | Fluo-4 calcium fluorescence (FDSS); hits give high values | fluorescence ratio F(max-min)/F0 at 10 µM | shares compounds with MrgX1 antag | 8.7% of 4,000 active;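 active = calcium fluorescence ratio at least three times the spread of buffer wells, meaning a non-specific response in parental cells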
# Hits are given with their value; – = inactive; · = no result shown; ! = not confirmed by another sample.
SMILES,MrgX1 antag,RGS4 act,RGS4 block,MrgX1 agonist,KCC2 mod,MrgX1 PAM,MrgX1 antag conf,HEK293 Ca flux,HEK293 Ca counter,HEK293 Ca cntr2
Cc1cc(NC(=O)CSc2nc(=O)n3cc(Cl)ccc3n2)no1,-8.17,–,–,–,·,–,73.0%,–,–,–
CCN(C(=O)c1c(-c2ccccc2)noc1C)c1ccccc1,-4.6,–,–,–,–,–,–,–,–,–
O=C(Oc1cccc(-n2cnnn2)c1)c1ccco1,-6.53,–,–,–,–,–,78.6%,–,–,–
COc1ccc(-c2csc(NC(=O)c3cc(C)oc3C)n2)cc1OC,-4.9,–,–,–,·,–,71%,–,–,–
Nc1nc2n(n1)C(c1ccco1)CC(c1ccc(Cl)cc1)N2 (centres undefined),-6.3,–,–,–,–,–,–,–,–,–
CCCc1cc(C(=O)Nc2cccc3ccccc23)n(C)n1,–,–,–,–,·,–,·,·,·,·
CCOc1ccc(S(=O)(=O)NCCC(=O)OCN2C(=O)c3ccccc3C2=O)cc1,–,–,–,–,·,–,·,·,·,·
COc1ccc(N2C(=S)NC(C)(C)CC2(C)c2ccc(OC(C)=O)cc2OC(C)=O)cc1 (centres undefined),-4.56,–,–,–,–,–,–,–,–,–
O=C(Nc1ccc2[nH]ccc2c1)c1ccccc1,-7.8,–,–,–,–,–,84%,–,–,–
Cc1cc(C)nc(NS(=O)(=O)c2ccc(N)cc2)n1,-4.7!,–,–,–,–,–,–,–,–,–
Cc1cc(C)cc(NC(=O)CSc2nnc(-c3cc(C)[nH]n3)n2N)c1,–,–,–,–,·,–,·,·,·,·
COc1cccc(C(C)NC(=O)Cc2cccs2)c1 (centres undefined),–,–,–,–,·,–,·,·,·,·
Cc1cccc(NC(=O)c2sc3nc(-c4ccccc4)cn3c2C)n1,–,–,–,–,–,–,·,·,·,·
O=C(COc1ccc(S(=O)(=O)NC2CCCCC2)cc1)NCc1cccnc1,–,–,–,–,–,–,·,·,·,·
COc1ccc(N=Cc2ccc(-c3ccccc3)o2)cc1,-6,–,–,–,–,–,–,–,–,–
COc1ccc(CN(C)C(=O)c2cccc(NS(=O)(=O)c3ccccc3)c2)c(OC)c1,–,–,–,–,·,–,·,·,·,·
Cc1cc(-c2csc3ncnc(N4CCN(C)CC4)c23)cc(C)c1C,-4.9,–,–,–,·,–,–,–,–,–
O=C(CSc1nnc(CN2CCCCCC2=O)n1-c1ccccn1)NCC(F)(F)F,-4.6,–,–,–,·,–,–,–,–,–
CCOc1cnc(-c2ccc(OC)cc2)o1,-4.6,–,–,–,–,–,–,–,–,–
Cc1ccc(C(C(=O)NC2CCCC2)N(C(=O)CNC(=O)c2ccco2)c2ccccc2)o1 (centres undefined),–,–,–,–,·,–,·,·,·,·
CCOC(=O)c1ccc(-n2[nH]c(-c3ccccc3)cc2=O)cc1,-5.85,–,–,–,–,–,71.3%,–,–,–
O=C(CNC(=O)c1ccc(Br)o1)NCc1ccc(Cl)cc1Cl,-4.8,–,–,–,·,–,–,–,–,–
CC1(C)C2CCC(C2)C1(C)NC(=O)CN1CCOCC1 (centres undefined),-10.1,·,·,–,–,–,–,–,–,–
CCC(C)Sc1nc2c(cnn2-c2ccccc2)c(=O)[nH]1 (centres undefined),-4.9,–,–,–,–,–,–,–,–,–
COc1ccc(CNC(=O)C2CCN(c3nnc(N4CCCC4=O)s3)CC2)cc1,-5.28,–,–,–,·,–,–,–,–,–
SMILES,MrgX1 antag,RGS4 act,RGS4 block,MrgX1 agonist,KCC2 mod,MrgX1 PAM,MrgX1 antag conf,HEK293 Ca flux,HEK293 Ca counter,HEK293 Ca cntr2
O=C(Cc1cccs1)Nc1cccc(-c2nnc(-c3ccco3)o2)c1,-7.35,–,–,–,–,–,–,–,–,–
COc1ccc(-n2c(CNC(=O)c3cccs3)n[nH]c2=S)cc1,-4.8,–,–,–,–,–,–,–,–,–
COCCNC(=O)CN(C(=O)CCC(=O)Nc1ccccn1)c1cc(C)ccc1C,–,–,–,–,·,–,·,·,·,·
O=C(CCNC(=O)c1ccc(Cl)cc1)NCc1cccc(C(F)(F)F)c1,-10,–,–,–,·,–,–,–,–,–
Cc1sc2nc(CSc3ccccc3)nc(N3CCC(C(N)=O)CC3)c2c1C,-11,–,–,–,–,–,–,–,–,–
Cc1ccc(S(=O)(=O)CCc2ccncc2)cc1,–,–,–,–,·,–,·,·,·,·
COCCn1c(C)cc(C(=O)COC(=O)C2CC(=O)N(CCc3ccc(OC)c(OC)c3)C2)c1C (centres undefined),–,–,–,–,·,–,·,·,·,·
O=C(OCCN1CCOCC1)c1ccc(O)cc1,–,–,–,–,·,–,·,·,·,·
CCOC(=O)[C@@H]1[C@H]2COc3cc(OC)ccc3[C@@H]2N2C(=O)N(c3ccc(C)cc3)C(=O)[C@]12C,–,–,–,–,·,–,·,·,·,·
CCN1CCN(C(CNS(=O)(=O)c2ccc(F)cc2)c2cccnc2)CC1 (centres undefined),–,–,–,–,·,–,·,·,·,·
CCN1CCc2nc(NC(=O)C(c3ccccc3)c3ccccc3)sc2C1,-5.8,–,–,–,–,–,–,–,–,–
Cc1ccc(CNS(=O)(=O)c2ccc(F)c(F)c2)n1C,–,–,–,–,·,–,·,·,·,·
COc1cccc(NC(=O)C2CCC(CNS(=O)(=O)c3ccc4c(c3)CC(C)N4C(C)=O)CC2)c1 (centres undefined),–,–,–,–,·,–,·,·,·,·
CCc1nonc1NC(=O)COc1cc(C)c(Cl)c(C)c1,–,–,–,–,·,–,·,·,·,·
Cn1ccnc1SCC(=O)Nc1ccc(Br)cc1C(F)(F)F,-5.9,–,–,–,·,–,–,–,–,–
Cc1ccc(C)c(NS(=O)(=O)c2ccccc2C)c1,–,–,–,–,·,–,·,·,·,·
Cc1ccc(S(=O)(=O)N2CCN(C(=O)c3sccc3-c3ccccc3)CC2)cc1,-5.4,–,–,–,·,–,–,–,–,–

# Assay outcomes as filed in PubChem BioAssay.
